Assay [1] can be described thus: inhibitors of TNFa-induced NFkB p65 translocation, primary screen, imaging, HUVEC, MLSMR starter and 10KST1 sets (AID 438;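 active = inhibition above 20% together with a positive visual image hit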;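 note: compound added about 3h40 before a 20 min TNFalpha stimulation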;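 for inhibition: signal is the nuclear over cytoplasmic p65 intensity ratio per well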). As to conditions: HUVEC TNFa-induced p65 nuclear translocation; cell count: measured here: nuclei count (cytotoxicity indicator), at 2.08 µM; inhibition: at 2 µM, stronger effect = higher value, 0% TNFa-plus-vehicle, 100% no-TNFa wells.
Assay [2] is described as follows: inhibitors of mutant huntingtin aggregation, primary screen, imaging, exon1htt(103Q)mCFP cells, high-content imaging (AID 483;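 active = visual image review flags a hit and inhibition of aggregation exceeds 20%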;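 note: compound exposure lasted 3 days before fixation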;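 for nuclei count: percent of the per-plate median nuclei count of sample wells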). As to conditions: exon1htt(103Q)mCFP cell line, aggregate imaging, at 2 µM; inhibition of aggregation: stronger effect = higher value; nuclei count: measured here: cell count, toxicity.
Assay [3] is described as follows: inhibitors of E-selectin induction by TNFa, primary screen, imaging, HUVEC, immunofluorescence, MLSMR starter and 10KST1 sets (AID 487;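 active = visually confirmed hit in the image check and inhibition above 20%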;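 for inhibition: signal is fraction of cell area covered by stained E-selectin grains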;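 for nuclei count: 100% = median nuclei count of all wells on the same plate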). As to conditions: HUVEC TNFalpha-induced E-selectin immunofluorescence imaging, at 2 µM; inhibition: stronger effect = higher value; nuclei count: measured here: cell number, toxicity.
For assay [4], the target named is Voltage-gated potassium channel subunit beta-2 (Rattus norvegicus) (UniProt P62483). Put plainly: KvBeta enzyme negative modulators, primary screen, biochemical, NADPH fluorescence (AID 622;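 active = fluorescence slope higher than the sample average by over 3 SD, cut at about -0.22 in these data, passing the limit was not always enough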;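 note: slope of raw intensity against log time taken from 70 to 1610 s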). As to conditions: recombinant KvBeta, 4-cyanobenzaldehyde reduction, at 10 µM, stronger effect = higher value.
Assay [5] shares this target. Put plainly: KvBeta positive modulators, primary screen, biochemical, NADPH fluorescence (AID 623;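 active = NADPH fluorescence slope more negative than the mean of all samples by about 3 SD, 99.7% confidence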;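 note: fluorescence intensity change per second fitted from 20 to 320 s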). As to conditions: Recombinant KvBeta, NADPH fluorescence decrease slope, 10 min; at 10 µM; stronger effect = lower value.
For assay [6], the target named is Muscarinic acetylcholine receptor M4 (Homo sapiens) (UniProt P08173). The assay can be described thus: compounds altering M4/GIRK thallium flux, either direction, primary screen, M4 allosteric agonist project, cell-based, HEK293 M4/GIRK, BTC-AM (AID 625).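 Note: thallium influx through GIRK channels coupled to M4 in HEK293 cells with BTC-AM dye.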 As to conditions: at 10 µM, actives lie on both sides. The gist of the method:
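System: HEK293 cells with M4 receptor and GIRK channels | Incubation: Cells overnight at 37 °C, BTC-AM loading 1 h, reads 2 min total | Technique: Kinetic BTC-AM fluorescence sampled at 1 Hz, 10 s pre-addition baseline | Measure: Post-addition slope, 15–24 s, of baseline-normalized fluorescence | Control set: Carbachol positive, DMSO negative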

A short description of assay [7]: inhibitors of Sendai virus-induced IRF3 signaling, primary screen, TLR/RLR signaling modifier project, cell-based, Sendai virus stimulus, luciferase, 10K MLSCN set (AID 602276;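 active = inhibition at or above 50% at 10 µM; inactive = inhibition below 50%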;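 note: firefly luciferase from ISG56 promoter only with Renilla not read in this screen; 0% = Sendai virus plus DMSO and 100% = medium plus DMSO without virus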). As to conditions: HEK293 RL24 IRF3 luciferase reporter, at 10 µM, stronger effect = higher value. (In general: A reporter such as luciferase makes a cellular process visible.)
The nature of assay [8]: inhibitors of poly I:C-induced TLR3 signaling, primary screen, cell-based, poly I:C stimulus, luciferase, 10K MLSCN set (AID 602277;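 active = inhibition of the reporter signal at or above 50%; inactive = inhibition below 50%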). As to conditions: HEK293-TLR3 RL24 IRF3 luciferase reporter, at 10 µM, stronger effect = higher value.

The term inhibition denotes the change of the read-out against control, counted positive when it falls.

Each structure is given as a SMILES string. Activity calls are given as the source filed them.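 Rule for the calls, unless noted: active = fluorescence slope after compound addition differing from the mean of all tested samples at 99.7% confidence, mostly higher but some lower; inactive = the rest.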

Sequence of Voltage-gated potassium channel subunit beta-2 (Rattus norvegicus) (P62483 whole entry, looked up): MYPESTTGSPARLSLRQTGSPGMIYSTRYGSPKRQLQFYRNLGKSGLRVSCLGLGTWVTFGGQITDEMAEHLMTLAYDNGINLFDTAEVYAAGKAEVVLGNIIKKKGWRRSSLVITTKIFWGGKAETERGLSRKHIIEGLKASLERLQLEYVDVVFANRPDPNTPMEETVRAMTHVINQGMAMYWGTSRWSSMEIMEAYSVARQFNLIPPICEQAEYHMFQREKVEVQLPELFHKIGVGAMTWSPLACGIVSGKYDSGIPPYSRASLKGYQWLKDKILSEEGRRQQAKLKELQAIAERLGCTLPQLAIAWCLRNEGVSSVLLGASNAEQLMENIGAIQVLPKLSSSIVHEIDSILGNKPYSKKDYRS
Sequence of Muscarinic acetylcholine receptor M4 (Homo sapiens) (P08173 whole entry, looked up): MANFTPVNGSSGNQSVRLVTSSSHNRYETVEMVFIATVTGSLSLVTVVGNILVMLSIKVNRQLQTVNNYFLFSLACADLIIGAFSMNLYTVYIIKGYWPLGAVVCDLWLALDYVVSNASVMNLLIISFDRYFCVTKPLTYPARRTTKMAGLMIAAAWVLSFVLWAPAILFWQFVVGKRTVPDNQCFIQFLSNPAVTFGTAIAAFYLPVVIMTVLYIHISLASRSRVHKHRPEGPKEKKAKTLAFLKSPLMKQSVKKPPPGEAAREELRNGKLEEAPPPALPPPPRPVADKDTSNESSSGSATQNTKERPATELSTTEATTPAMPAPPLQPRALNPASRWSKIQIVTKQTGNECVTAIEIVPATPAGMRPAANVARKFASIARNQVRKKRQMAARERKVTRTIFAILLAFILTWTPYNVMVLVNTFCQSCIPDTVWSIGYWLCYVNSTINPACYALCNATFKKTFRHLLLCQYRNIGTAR

Take `Cc1cc2oc(=O)cc(CN3CCN(Cc4ccc5c(c4)OCO5)CC3)c2cc1C`: the cell count in assay [1] was 362. Besides, the inhibition in assay [1] was 6.8% (inactive); in assay [3], -0.8% (inactive); in assay [7], 5.83% (inactive); in assay [8], 27% (inactive). Moreover, the inhibition of aggregation in assay [2] is -15.1% (inactive). Also, the nuclei count was 99.2% in assay [2] and 108% in assay [3]. For the same molecule, the fluorescence slope in assay [4] is -0.536 (inactive); in assay [6] it was 0.00603 (inactive). In addition, in assay [5], the NADPH fluorescence slope was -4.3e-05 (inactive).

For `O=C(Nc1ccc2c(c1)OCO2)c1ccc(Br)c(S(=O)(=O)N2CCCC2)c1`, the cell count in assay [1] is 660. Moreover, the inhibition in assay [1] is -5.2% (inactive); in assay [3], -99.5% (inactive); in assay [7], -20.9% (inactive); in assay [8], -15.4% (inactive). The inhibition of aggregation in assay [2] is -2% (inactive). Also, the nuclei count in assay [2] came out at 103%; in assay [3], 90.4%. Moreover, the fluorescence slope in assay [4] is -0.505 (inactive); in assay [6] it was 0.0042 (inactive). Moreover, the NADPH fluorescence slope in assay [5] is -6.5e-05 (inactive).

With `Cc1cc(NC(=O)CSc2ccc(Cl)cc2)no1`, the cell count in assay [1] stood at 368. Also, the inhibition in assay [1] was 0.2% (inactive); in assay [3], -83.4% (inactive); in assay [7] it was -7.02% (inactive); in assay [8] it was -14.7% (inactive). Further, the inhibition of aggregation in assay [2] was 12.7% (inactive). For the same molecule, the nuclei count stood at 94.2% in assay [2] and 102% in assay [3]. Besides, the results for the fluorescence slope in assay [4] and in assay [6] were -0.548 (inactive) and 0.00359 (inactive), respectively. For the same molecule, in assay [5], the NADPH fluorescence slope was -0.000128 (inactive).

On to `O=C1CCc2nc3sc4c(c3c(=O)n2N1)CCCC4`, for which the cell count in assay [1] was determined as 667. For the same molecule, the inhibition is -18.1% (inactive) in assay [1], 37.8% (inactive) in assay [3], -2.82% (inactive) in assay [7] and -5.12% (inactive) in assay [8]. For the same molecule, the inhibition of aggregation in assay [2] was -14% (inactive). Also, the nuclei count in assay [2] turned out to be 104%; in assay [3] it was 98.8%. In addition, the fluorescence slope in assay [4] was -0.424 (inactive); in assay [6] it was 0.00678 (inactive). In assay [5], the NADPH fluorescence slope was 4.4e-05 (inactive).

Turning to `Cc1ccc(S(=O)(=O)Cc2ccc(C(=O)NCc3ccc4c(c3)OCO4)o2)cc1`, the cell count in assay [1] came to 592. Also, the inhibition in assay [1] was -1.9% (inactive); in assay [3], -16.5% (inactive); in assay [7], 9.39% (inactive); in assay [8], 14.2% (inactive). For the same molecule, the inhibition of aggregation in assay [2] is -21.6% (inactive). Moreover, the nuclei count was found to be 86.7% in assay [2] and 106% in assay [3]. The figures for the fluorescence slope in assay [4] and in assay [6] were -0.454 (inactive) and 0.00504 (inactive), respectively. Besides, in assay [5], the NADPH fluorescence slope is -9.9e-06 (inactive).

For the molecule `COc1ccccc1N1CCN(C(=O)c2ccc3nc(-c4ccco4)c(-c4ccco4)nc3c2)CC1`, the cell count in assay [1] turned out to be 570. Besides, the inhibition in assay [1] was -15.9% (inactive); in assay [3], -44.3% (inactive); in assay [7] it was 16.2% (inactive); in assay [8], 8.44% (inactive). The inhibition of aggregation in assay [2] was 5.2% (inactive). For the same molecule, the nuclei count in assay [2] turned out to be 136%; in assay [3] it was 115%. In addition, the fluorescence slope was -0.324 (inactive) in assay [4] and 0.005 (inactive) in assay [6]. Also, the NADPH fluorescence slope in assay [5] is 3.6e-06 (inactive).

With `CN(c1ccccc1)C(c1ccc(F)cc1)c1nnnn1CC1CCCO1` (centres undefined), in assay [1], the cell count turned out to be 762. The inhibition in assay [1] was -2.9% (inactive); in assay [3], -61.8% (inactive); in assay [7], 16% (inactive); in assay [8], 42.3% (inactive). For the same molecule, the inhibition of aggregation in assay [2] was -1.8% (inactive). In addition, the nuclei count in assay [2] was determined as 100%; in assay [3], 132%. Also, the fluorescence slope is -0.288 (inactive) in assay [4] and 0.00686 (inactive) in assay [6]. In assay [5], the NADPH fluorescence slope is -1.6e-05 (inactive).

Regarding `CCOC(=O)C1CCCN(C(=O)CNS(=O)(=O)c2ccc(Br)s2)C1` (centres undefined), the cell count in assay [1] was 232. The inhibition is 3.3% (inactive) in assay [1], -33.6% (inactive) in assay [3], 11.6% (inactive) in assay [7] and 8.54% (inactive) in assay [8]. Moreover, in assay [2], the inhibition of aggregation was -8.6% (inactive). Further, the nuclei count in assay [2] amounted to 108%; in assay [3] it was 113%. Also, the fluorescence slope in assay [4] was -0.437 (inactive); in assay [6] it was 0.00599 (inactive). Further, the NADPH fluorescence slope in assay [5] is -5.6e-05 (inactive).

For the molecule `Cc1ccc(-c2nn3c(=O)c(C)nnc3s2)cc1`, the cell count in assay [1] stood at 571. Besides, the inhibition in assay [1] was -19.6% (inactive); in assay [3] it was 3.6% (inactive); in assay [7] it was -12.3% (inactive); in assay [8], -53.9% (inactive). In assay [2], the inhibition of aggregation was -0.2% (inactive). The nuclei count was 98.1% in assay [2] and 108% in assay [3]. In addition, the results for the fluorescence slope in assay [4] and in assay [6] were -0.309 (inactive) and 0.0056 (inactive), respectively. Besides, the NADPH fluorescence slope in assay [5] is -4.6e-06 (inactive).

`CCOC(=O)c1c(C)oc2ccc(O)c(CN(C)C)c12`: in assay [1], the cell count was found to be 663. In addition, the inhibition in assay [1] is 1.9% (inactive); in assay [3], -211% (inactive); in assay [7], 8.53% (inactive); in assay [8], 20% (inactive). Moreover, the inhibition of aggregation in assay [2] was 16.5% (inactive). In addition, the results for the nuclei count in assay [2] and in assay [3] were 105% and 108%, respectively. For the same molecule, the fluorescence slope in assay [4] was -0.551 (inactive); in assay [6], 0.00733 (inactive). Further, in assay [5], the NADPH fluorescence slope was -6.7e-06 (inactive).

Consider `Cc1ccc(S(=O)(=O)NCCNC(=O)c2ccccc2)cc1`, for which the cell count in assay [1] was 212. Further, the inhibition in assay [1] was -4.9% (inactive); in assay [3] it was -38.2% (inactive); in assay [7], 13.4% (inactive); in assay [8], 10.4% (inactive). Moreover, the inhibition of aggregation in assay [2] was 10.3% (inactive). The nuclei count was determined as 97.8% in assay [2] and 93.6% in assay [3]. The fluorescence slope in assay [4] is -0.282 (inactive); in assay [6], 0.00552 (inactive). Also, the NADPH fluorescence slope in assay [5] is -4.2e-05 (inactive).

For `Cc1cc(NC(=O)CSc2nc3ccsc3c(=O)n2NC(=O)c2ccccc2)no1`, the cell count in assay [1] came out at 317. Also, the inhibition in assay [1] is -1.2% (inactive); in assay [3], -234% (inactive); in assay [7], -39.7% (inactive); in assay [8] it was -61.1% (inactive). For the same molecule, the inhibition of aggregation in assay [2] was -4.7% (inactive). Moreover, the nuclei count in assay [2] was found to be 102%; in assay [3], 117%. The fluorescence slope in assay [4] is -0.449 (inactive); in assay [6] it was 0.00651 (inactive). In addition, the NADPH fluorescence slope in assay [5] was 9e-05 (inactive).

For `COc1ccccc1NC(=O)N1c2ccc(F)cc2CCC1C` (centres undefined), in assay [1], the cell count came out at 407. For the same molecule, the inhibition in assay [1] was -2.5% (inactive); in assay [3], -58.6% (inactive); in assay [7], 16.7% (inactive); in assay [8] it was 24.1% (inactive). In addition, in assay [2], the inhibition of aggregation was 2.1% (inactive). Besides, the values for the nuclei count in assay [2] and in assay [3] were 108% and 111%, respectively. The fluorescence slope in assay [4] was -0.567 (inactive); in assay [6], 0.00635 (inactive). Besides, in assay [5], the NADPH fluorescence slope was -5e-06 (inactive).

As for `O=C(c1ccccc1)c1ccc(N2CCOCC2)c(NC(=O)c2ccco2)c1`, the cell count in assay [1] was 318. Moreover, the inhibition was -13% (inactive) in assay [1], -23.2% (inactive) in assay [3], 14.1% (inactive) in assay [7] and 17.3% (inactive) in assay [8]. The inhibition of aggregation in assay [2] was -8.7% (inactive). Also, the results for the nuclei count in assay [2] and in assay [3] were 114% and 119%, respectively. Besides, the fluorescence slope in assay [4] was -0.421 (inactive); in assay [6], 0.0062 (inactive). Also, the NADPH fluorescence slope in assay [5] is 1e-05 (inactive).
